Test results reported in article PMC12401638 (Drug Testing and Analysis, 2025).
Read-outs that look alike come from different tables or passages of the source.

Legend:
[1] = test system: both cannabinoid receptors; details: cited from earlier work
[2] = molecular target: CB1 (Homo sapiens, UniProt P21554); assay: cell-based; type: cell-based
[3] = molecular target: T1, CB2 (Homo sapiens, UniProt P34972); assay: cell-based; type: cell-based
[4] = molecular target: T1, CB2; details: [35S]GTPγS, cAMP and βarr2 recruitment assay; cited from earlier work
[5] = test system: neuropathic pain; details: mouse model for neuropathic pain; cited from earlier work
[6] = Metabolite identification by human liver microsome incubation and LC-QTOF-MS; type: in vitro ADME; details: HLM incubation 37°C, 2 h
Summary of the method: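 Pooled human liver microsomes (50 donors, 20 mg/mL stock) with NADPH (10 mM stock) in 100 mM phosphate buffer, pH 7.4, 10 mM MgCl2. Controls: buffer only, and buffer plus NADPH without microsomes. Microsomal samples run in duplicate. Incubated 2 h at 37°C, quenched with acetonitrile, centrifuged, supernatant partly dried and filtered. Analysed by LC-QTOF-MS with an ammonium formate (10 mM, pH 3) / MeOH:ACN gradient.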

T1 sequence (P34972 whole entry): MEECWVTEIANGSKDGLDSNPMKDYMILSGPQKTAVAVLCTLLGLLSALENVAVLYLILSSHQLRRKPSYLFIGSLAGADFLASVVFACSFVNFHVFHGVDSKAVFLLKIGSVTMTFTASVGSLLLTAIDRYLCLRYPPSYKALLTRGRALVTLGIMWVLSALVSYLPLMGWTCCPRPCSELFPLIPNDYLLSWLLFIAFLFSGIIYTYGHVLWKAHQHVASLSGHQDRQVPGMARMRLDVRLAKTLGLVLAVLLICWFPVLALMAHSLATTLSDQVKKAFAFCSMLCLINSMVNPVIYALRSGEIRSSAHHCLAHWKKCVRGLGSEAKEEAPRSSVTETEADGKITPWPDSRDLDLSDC
T1 sequence (P32121 whole entry partner): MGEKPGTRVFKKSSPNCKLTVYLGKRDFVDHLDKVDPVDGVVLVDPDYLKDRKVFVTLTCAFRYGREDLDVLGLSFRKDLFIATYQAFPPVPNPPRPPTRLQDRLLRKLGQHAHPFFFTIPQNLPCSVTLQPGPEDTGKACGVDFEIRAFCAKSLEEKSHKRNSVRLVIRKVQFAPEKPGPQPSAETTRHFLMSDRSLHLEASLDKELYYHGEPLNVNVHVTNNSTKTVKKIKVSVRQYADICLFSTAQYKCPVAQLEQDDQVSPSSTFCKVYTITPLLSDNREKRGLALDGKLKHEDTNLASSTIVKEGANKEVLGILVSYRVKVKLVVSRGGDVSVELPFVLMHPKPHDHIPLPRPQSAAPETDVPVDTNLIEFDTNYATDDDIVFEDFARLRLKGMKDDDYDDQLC
CB1, sequence (P21554 whole entry): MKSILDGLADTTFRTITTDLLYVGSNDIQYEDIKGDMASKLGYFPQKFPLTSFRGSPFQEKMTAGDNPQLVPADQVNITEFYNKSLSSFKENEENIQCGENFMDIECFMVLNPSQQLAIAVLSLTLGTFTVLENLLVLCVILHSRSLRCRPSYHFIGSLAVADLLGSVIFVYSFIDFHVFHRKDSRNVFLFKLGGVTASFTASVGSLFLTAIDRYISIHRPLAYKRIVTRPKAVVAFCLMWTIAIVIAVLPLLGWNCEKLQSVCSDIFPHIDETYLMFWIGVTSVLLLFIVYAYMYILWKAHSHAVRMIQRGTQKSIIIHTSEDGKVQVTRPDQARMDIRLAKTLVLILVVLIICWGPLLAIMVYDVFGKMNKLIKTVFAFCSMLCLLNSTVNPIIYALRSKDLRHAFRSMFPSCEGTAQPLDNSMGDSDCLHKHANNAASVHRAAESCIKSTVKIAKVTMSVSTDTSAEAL
CB1, sequence (P32121 whole entry partner): as the sequence (P32121 whole entry partner) above

Cc1c(Br)cn(Cc2ccc(F)cc2)c(=O)c1C(=O)NC1CCCCCC1 [B2, 5‐bromo‐N‐cycloheptyl‐1‐(4‐fluorobenzyl)‐4‐methyl‐2‐oxo‐1,2‐dihydropyridine‐3‐carboxamide]
activity and affinity at both cannabinoid receptors [1]: nanomolar activity and affinity

Cc1c(Br)cn(Cc2ccc(F)cc2)c(=O)c1NC(=O)C1CCCCCC1 [C2, N‐(5‐bromo‐1‐(4‐fluorobenzyl)‐4‐methyl‐2‐oxo‐1,2‐dihydropyridin‐3‐yl)cycloheptanecarboxamide]
CB1 activity compared with CH-FUBBMPDORA [2]: more active than CH‐FUBBMPDORA | CB2 receptor activation potential compared with CH-FUBBMPDORA [3]: almost identical and equally weak | activation potential at CB2 [4]: (very) limited activation potential | antinociceptive activity [5]: displayed antinociceptive activity

Cc1c(Br)cn(Cc2ccc(F)cc2)c(=O)c1NC(=O)C1CCCCC1 [CH‐FUBBMPDORA, N‐[5‐bromo‐1‐(4‐fluorobenzyl)‐4‐methyl‐2‐oxo‐1,2‐dihydropyridin‐3‐yl)cyclohexanecarboxamide]
number of metabolites identified [6]: Four | Area (LC-QTOF-MS peak area) ([6]; with NADPH): 5.68e + 05 | EC50 [2]: 3780 nM | EC50 [3]: 4270 nM

CCCCCn1cc(C(=O)c2cccc3ccccc23)c2ccccc21 [JWH‐018]
E max (%) (95% CI), CB1, relative to CP55,940 (100%) [2]: 378 (348–409) % | EC50 ([2]; read-out: EC 50 (nM) (95% CI), CB1): 14.3 nM | E max (%) (95% CI), CB2, relative to CP55,940 (100%) [3]: 63.2 (55.8–70.9) % | EC50 ([3]; read-out: EC 50 (nM) (95% CI), CB2): 4.36 nM
